For the series, the system named is MS2 coat protein. The series can be described thus: apparent Kd, MS2 coat protein; higher = weaker binding; RNA-MaP array; FMN 200 µM where present. A digest of the protocol:
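The apparent Kd is the median of filtered binding-curve fits, one per cluster, to green signal normalised to red-channel RNA signal and control-cluster median Fmax. The clusters were on Illumina sequencing chips, and stalled E. coli RNA polymerase had transcribed the designs on them. Titration used SNAP-549-labelled MS2 coat protein from 0.7 or 1.5 nM, doubling to 3 µM, without and then with constant ligand, in 100 mM Tris-HCl pH 7.5, 80 mM KCl, 4 mM MgCl2, BSA, DTT, yeast tRNA and Tween-20.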

[1] abbreviates: designed as: OFF switch for flavin mononucleotide, no ligand.
Setting [2] is: ligand present: flavin mononucleotide, designed as: OFF switch for flavin mononucleotide.
Setting [3] is: designed as: ON switch for flavin mononucleotide, no ligand.
The mark [4] stands for this setting: ligand present: flavin mononucleotide, designed as: ON switch for flavin mononucleotide.

Here are results for 20 sequences from the EternaBench riboswitch data.

As a reminder, the apparent Kd is the concentration giving half-maximal binding under the conditions of the assay. “CUUUUGUGAGGAUAUCAGUAGUAAUACAAUAGUAUUACUACUGAGAAGGCACAUGAGGAUCACCCAUGUUUCUC”: the “apparent Kd” value under setting [1] came out at 0.0424 µM and the “apparent Kd” value under setting [2] was found to be 0.121 µM.
On to “CUUCUGUAAGGAUAUGUAUGCUCCUGGUAUGUCGCGAGGAGACAGAAGGUACAUGAGGAUCACCCAUGUGGGCG”, for which the “apparent Kd” value is, setting by setting: under setting [1], 0.168 µM; under setting [2], 0.304 µM.
For the sequence “GUAUUAAAGAUCCAUUUAUACAACAUGAGGAUCACCCAUGUGCAGGAUAUCGUGUGUUUUAUAUUCGAGAAGGGCAAAUUCAUU”, the “apparent Kd” value was determined as 0.0507 µM under setting [1] and 0.105 µM under setting [2].
Regarding “GUAUAUAGUGUGAGGAUAUGCUGGUCCUUGGAUCAGCAGAAGGCACAUGAGGAUCACCCAUGUAGUUUAUUUUA”, the “apparent Kd” value under setting [1] came out at 0.0307 µM and the “apparent Kd” value under setting [2] worked out at 0.0894 µM.
For “UCAUUAUAGAUCCAUUUUAACUACAUGAGGAUCACCCAUGUGCAGGAUAUCGAUUGUUUUACUUUCGAGAAGGGCAAAUACAGA”, the “apparent Kd” value by setting is: under setting [1], 0.078 µM; under setting [2], 0.202 µM.
On the same counts, the results for “CCCGGCGUGUCGCUACGCCGAGAGCAGGAUAUUCCGCCGUGAUCUACAUGAGGAUCACCCAUGUGGAAGAAGGGCUACACAAAA” are 0.0143 µM and 0.121 µM.
Turning to “CUUUUGUGAGGAUAUUAGUAGUAAAUGAUUAAAAUUAUUACUGAGAAGGCACAUGAGGAUCACCCAUGUUCCUC”, the “apparent Kd” value under setting [1] was determined as 0.0451 µM and the “apparent Kd” value under setting [2] turned out to be 0.655 µM.
As for “CGCCAUCCCGGUGGCGUGAGGAUACCAGAAGGGACGAUCUCACAUGAGGAUCACCCAUGUUAUAGUCAGGAUAUGGGUUCAUCA”, the “apparent Kd” value came out at 0.0885 µM under setting [3] and 0.0123 µM under setting [4].
“UCACCUGCCGAGGAUAUGAACGUAUUGAAUUGAUUAGAAGGCGGCACAUGAGGAUCACCCAUGUCACUGCACGC”: the “apparent Kd” value came out at 0.0117 µM under setting [1] and 0.0115 µM under setting [2].
For “UGUUGAUAGCAGAAGGACAUGAGGAUCACCCAUGUAAGGUUACAAAUACAUGUAGGAUAUGCUAUUGACUAAGAGUGAGCGUUC” the same measures were 0.0434 µM and 0.565 µM.
For “ACCAUGGUACAGAAGGGCAAUUUAUUUAUUUAUUAUUUAGUACUGCAUUGCAGGAUAUGUUUAACAUGAGGAUCACCCAUGUAC”, the “apparent Kd” value by setting is: under setting [3], 0.0318 µM; under setting [4], 0.0214 µM.
Consider “GUAGCAUACCGAGGAUAUUCAGGGCGUGGUUAAACAUGAGGAUCACCCAUGUGGCGAAAGCCUAGGGAGAAGGCGGAAUGCUAC”, for which the “apparent Kd” value was 0.0287 µM under setting [3] and 0.0225 µM under setting [4].
As for “GCAUGUGUGUAAGGAUAUGCAUCACUGAGAAAUUUAGUGAGGAAGAUCACAUGAGGAUCACCCAUGUAGAAGGUACACACGUGG”, the “apparent Kd” value under setting [1] came to 0.0093 µM and the “apparent Kd” value under setting [2] is 0.0545 µM.
For “ACAGCUGAAGGAUAUACUUGGGAAAAAAAAAAAAAAAAAAAACAUGAGGAUCACCCAUGUAGAAGGUCAGCUGA” the same measures were 0.103 µM and 0.06 µM.
“UAAUAUUUAUGAUAUUAUUACAUUAGAAGGCUAGACAUGUGGAUACAUGAGGAUCACCCAUGUAUAGAGGAUAUAGACAUAUAU”: the “apparent Kd” value is, setting by setting: under setting [1], 0.0318 µM; under setting [2], 0.0536 µM.
Regarding “GCGCAAAGAUUAUUAUGAAUAAACAUGAGGAUCACCCAUGUAUAGGAUAUCGACUCGAAUAGAGUCGAGAAGGAUACAUAGCGC”, the “apparent Kd” value runs as follows: under setting [1], 0.0225 µM; under setting [2], 0.0971 µM.
Take “CCCACGAGCGUAGGAUAUACAUGAGGAUCACCCAUGUAGGCACAAUGUCCCAGCUAGUGACCAGUGUAGAAGGACGUGUCUGGG”: the “apparent Kd” value runs as follows: under setting [1], 0.0508 µM; under setting [2], 0.107 µM.
Consider “UUCAUGUGAGGAUAUAGUACUCUUUCUAUUAUUAUUGAGUAUUAGAAGGCACAUGAGGAUCACCCAUGUAGUAC”, for which the “apparent Kd” value under setting [1] came to 0.0307 µM and the “apparent Kd” value under setting [2] was 0.0164 µM.
Turning to “CCUCUAACCUAGGAUAUAGGUAGACCUAGUCGCCUAGAAGGAGGUACAUGAGGAUCACCCAUGUAUAUUGGGCU”, the “apparent Kd” value is 0.277 µM under setting [1] and 0.127 µM under setting [2].
Take “GGACCACAUCAGGAUAUGACUAGCCUCGGCUAGUCAGAAGGGAUGACAUGAGGAUCACCCAUGUGAUCAGGUCC”: the “apparent Kd” value was 0.0679 µM under setting [1] and 0.11 µM under setting [2].
